BB579 growth dn: reduces growth of yeast BB579 in restrictive medium | inhibition, % at 10 µM | hit rate 0.51% among 140,000 | S. cerevisiae BB579 growth, OD615, 48 h | AID 804;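 active = inhibition above a set limit, 3 SD over the mean compound inhibition, cut at about 44% in these data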
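System: Saccharomyces cerevisiae DeaD strain BB579, replicative lifespan model yeast | Buffer or medium: Restrictive glucose-based CSMM-D medium | Times: 4 h preincubation and 48 h exposure at 30 °C | Detection: OD615 turbidity measurement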
Yeast life ext: extends the lifespan of yeast; hit rate 0.68% among 130,000; inhibition of the nicotinamide effect, % at 10 µM; AID 775; S. cerevisiae growth with nicotinamide, OD615; deaD strain in restrictive glucose medium;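 active = inhibition above a set limit, placed 3 SD over the median of all compounds, cut at about 26% in these data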;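 also: 0% = nicotinamide-treated wells and 100% = cells grown without nicotinamide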
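assay system = DeaD-strain S. cerevisiae | buffer or medium = restrictive glucose medium | reagent = 1.5 mM nicotinamide | compound = 10 µM single point, 0.25% DMSO | incubation = 48 h compound exposure at 30 °C, humidified | signal = OD615 measurement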
RAM network inh: inhibitors of the yeast RAM network. S. cerevisiae dse1pr::URA3 reporter, 5-FOA growth OD615, 2 d; analog-sensitive cbk1-as2 kinase mutant strain. inhibition, % at 50 µM. hit rate 1.8% among 190,000. AID 868;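 active = inhibition above a set limit, 3 SD over mean compound inhibition, cut at about 8.4% in these data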;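 also: 0% = DMSO-only wells with no growth and 100% = 10 µM 1-NA-PP1 full growth; inhibition rescues growth on 5-FOA so higher OD means more RAM inhibition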
Measles CPE: protection of cells from measles virus; Measles virus-infected cells, CPE protection, absorbance; protection (pct of control), % at 4 µM; hit rate 1.5% among 140,000; AID 841; in the data active = protection mostly above about 24%, no sharp cut-off; inactive = mostly below about 26%
Numbers without * were called inactive; . = no result given. The list is not random: actives were taken first. Their share in the collection is about 3.6%.

SMILES | BB579 growth dn | Yeast life ext | RAM network inh | Measles CPE
Cc1ccnc(NS(=O)(=O)c2ccc(NC(=O)c3ccc4c(c3)OCCO4)cc2)n1 | . | . | 1.7 | .
COc1ccccc1Oc1nc2c(c(=O)n(Cc3ccccc3F)c(=O)n2C)n1C | -64.0 | -10.5 | 10.1* | 8.7
Cc1ccc(S(=O)(=O)Nc2n[nH]nc2C(=O)NC2CCCCC2)cc1 | . | . | 0.9 | .
CCOc1cc(S(=O)(=O)n2cc(-c3ccc(F)cc3)c(N)n2)cc(OCC)c1OCC | -17.0 | -5.1 | 9.0* | 5.3
COCCNC(=O)C(c1cccc(OC)c1)N(Cc1cccs1)C(=O)Cn1nnc2ccccc21 (configuration not stated) | -15.2 | -2.7 | 8.6* | 25.8
O=C(Nc1ncc2c(n1)-c1ccccc1OC2)c1cccc([N+](=O)[O-])c1 | . | . | 8.6* | .
Cc1cc(C)nc(NC(=NCCc2c[nH]c3ccccc23)NC(=O)c2ccco2)n1 | -52.4 | -21.3 | 9.8* | 5.7
CC(C)NC(=S)NC(=O)/C=C/c1ccc(F)cc1 | -7.9 | 1.4 | 4.8 | 35.5*
COc1cc(/C=N/NC(=O)Cc2ccccc2)ccc1Oc1ccc([N+](=O)[O-])cc1[N+](=O)[O-] | -57.6 | -3.2 | 1.3 | 42.6*
Nc1nc(-c2ccccc2)cc(N2CCCCC2)n1 | -3.3 | -3.1 | 1.3 | 2.4
Cc1c(C(=O)N/N=C/C(C)C)[nH]c2ccc([N+](=O)[O-])cc12 | -36.0 | -3.9 | -0.7 | 6.8
COc1cc(CCC(=O)NNC(=O)c2ccc(C)cc2)cc(OC)c1OC | . | . | 0.8 | .
CCc1cccc(CC)c1NC(=S)NCCc1c(C)[nH]c2ccc(C)cc12 | 32.0 | -0.6 | 6.7 | 10.6
O=C(N/N=C/c1ccc(-c2ccccc2Cl)o1)c1ccccc1 | . | . | 3.1 | .
Cc1ccc(CNc2nc3ccccc3s2)s1 | -37.7 | 32.4* | 0.2 | 4.2
Cc1ccc2c(c1)-c1nc3ccccc3cc1C2=NC1CCCCC1 | 47.0* | -9.6 | 2.0 | 17.9
COCc1cc(N2CCCCC2)nc(-c2ccccc2)n1 | . | . | 0.1 | .
O=C(NNC(=O)c1cccs1)c1ccc(S(=O)(=O)N2CCCCC2)cc1 | -1.2 | 8.9 | -0.5 | 25.8*
CN(C)S(=O)(=O)c1cccc(NC(=O)COC(=O)c2ccc(Br)o2)c1 | -5.8 | -11.3 | 0.4 | 20.6
COc1ccccc1-c1cc(C(F)(F)F)nc(NCc2cccs2)n1 | -43.0 | -1.3 | 10.0* | 21.9
CC(=O)NC(c1cccs1)c1cc([N+](=O)[O-])c2cccnc2c1O (configuration not stated) | 80.2* | -4.4 | 0.1 | 3.6
COc1ccc(/C=N/Nc2ccc(C(F)(F)F)cc2[N+](=O)[O-])cc1O | -59.3 | 2.4 | 10.5* | 18.3
Cc1ccc(C(=O)NCc2ccccc2)c(F)c1F | . | . | -0.2 | .
COc1cc(OC)cc(C(=O)NC(=S)NCc2ccco2)c1 | -52.2 | -6.8 | 9.5* | 4.5
CSc1nc(C)cc(Oc2ccccc2)n1 | . | . | 0.8 | .
SMILES | BB579 growth dn | Yeast life ext | RAM network inh | Measles CPE
NS(=O)(=O)c1cccc(NC(=O)COC(=O)/C(=C/c2cccs2)c2cccs2)c1 | -14.1 | -1.5 | 5.3 | 15.0
CC(C)CCSc1nc2[nH]ncc2c(=O)[nH]1 | . | . | 0.4 | .
CCOc1ccc(Nc2cc(C)nc(-n3nc(C)cc3C)n2)cc1 | 10.2 | -8.2 | 0.2 | 42.6*
CC1(C)C(c2cccs2)=[N+]([O-])C2(CCCCC/C2=N\NC(N)=O)N1O (configuration not stated) | 9.1 | -3.3 | 0.7 | 30.4*
O=C(OCc1cccc([N+](=O)[O-])c1)c1ccc2ccccc2n1 | . | . | 9.6* | .
Cc1ccc(OCCn2c(=O)n(C)c3ccccc32)cc1 | . | . | 0.0 | .
O=C(CCCN1C(=O)c2ccccc2C1=O)NCCN1C(=O)S/C(=C\c2cccs2)C1=O | 5.8 | -1.7 | 3.4 | 17.6
O=C(O)C1C2CCC(O2)C1C(=O)Nc1cnn(Cc2ccccc2)c1 (configuration not stated) | -7.5 | 7.6 | -0.5 | 7.0
Cc1ccccc1OCC(=O)Nc1cccc(N(C)S(C)(=O)=O)c1 | -37.3 | -20.1 | 0.5 | 24.4
O=C(O)c1ccc(NS(=O)(=O)c2cc(Cl)ccc2Cl)cc1O | -54.3 | -20.2 | 1.7 | 0.9
Cc1nn2c(-c3ccccc3)nnc2c2ccccc12 | 19.7 | -29.4 | 0.0 | 6.2
CC(C)(C)n1nc(-c2ccc(Cl)cc2)c2c(N)ncnc21 | 82.6* | -17.9 | -0.8 | 5.2
CN(C)S(=O)(=O)c1cc(C(=O)NCCCn2ccc3ccccc32)ccc1Cl | -52.8 | 8.4 | 9.3* | 8.3
COc1ccc(OCCC(=O)OCC(=O)Nc2cccc(Br)c2)cc1 | -15.3 | -5.5 | -0.5 | 41.2*
COc1ccc(C2NCCC3(O)CCCCC23)c(OC)c1OC (configuration not stated) | -23.4 | 0.0 | -0.5 | 34.9*
CC(C)c1cc(N2CCN(C(=O)c3ccco3)CC2)n2c(nc3ccccc32)c1C#N | 10.1 | -3.8 | 5.3 | 16.0
Cc1cc(C)cc(NC(=O)CN2CCC(NC(=O)Cc3ccccc3)CC2)c1 | -5.0 | 26.7* | -0.1 | 3.2
CCOC(=O)C1(Cc2ccc(OC)cc2)CCN(C(=O)CN2CCCCC2=O)CC1 | . | . | -1.0 | .
Cc1ccc(SCC(=O)Nc2ccc(S(N)(=O)=O)cc2)cc1 | . | . | 2.4 | .
CC(C)Sc1oc(-c2ccco2)nc1S(=O)(=O)c1ccccc1 | -57.7 | 9.7 | 1.6 | 30.1*
COC(=O)c1sc(-c2ccccc2)cc1NC(=O)c1ccc(OC)cc1 | -28.2 | -2.8 | 8.7* | 2.4
O=C(Nc1cc(Cl)ccc1Oc1ccccc1)c1ccccc1F | -20.7 | -5.1 | 0.8 | 5.3
CCN(CC)C(=O)C1CCCN(C(=O)Nc2ccccc2)C1 (configuration not stated) | 7.7 | -8.0 | -0.3 | 35.0*
CC1CC(C)CN(C(=O)c2ccccc2Nc2ccc(SC(F)F)cc2)C1 (configuration not stated) | 5.9 | -21.8 | 9.0* | 18.5
CCc1ccccc1NC(=S)N(CCc1ccncc1)C(C)C | . | . | 1.9 | .
SMILES | BB579 growth dn | Yeast life ext | RAM network inh | Measles CPE
Cc1ccc(OCC(=O)Sc2ccc(C)cc2)cc1 | -11.9 | -5.6 | -0.8 | 38.5*
COc1ccc(Oc2ccc(/C=C/C(=O)c3ccc(O)cc3)cc2[N+](=O)[O-])cc1 | -69.6 | 4.3 | 11.1* | 17.6
CN(C[C@H](CC1CCCCC1)N(C[C@H](Cc1ccccc1)N(CCc1ccccc1)N=O)N=O)N=O | . | . | 11.2* | .
COn1c(-c2ccc(Cl)cc2)nc2ccc(Cl)cc21 | -9.4 | -24.5 | 10.8* | 4.3
CN(C)CCCOC(=O)COc1ccc(C(C)(C)C)cc1 | 6.7 | -1.7 | -0.2 | 25.0*
Cn1c(=O)[nH]c(=O)c2c1nc(N1CCCCC1)n2CC(O)CN1CCCCC1 (configuration not stated) | 2.3 | 44.7* | 2.3 | 7.9
CCOC(=O)/C=C1\SCC(=O)N1CC(=O)Nc1cccc(F)c1 | . | . | 1.2 | .
O=S(=O)(/C=C/c1ccccc1)NCc1ccccc1Cl | -42.6 | 4.6 | 0.6 | 2.5
CC1(C)CC2(C)Nc3ccccc3N2C(=S)N1 (configuration not stated) | -66.8 | 3.5 | 0.5 | 3.7
COC(=O)C1CCN(C(=O)COC(=O)CCc2nc3ccccc3c(=O)[nH]2)CC1 | -27.0 | 6.5 | 1.5 | 2.7
CCCCn1nc(C(=O)Nc2nc3c(s2)CCCC3)c2ccccc2c1=O | -5.8 | -3.0 | 2.6 | 17.8
O=C(O)CCC(=O)Nc1ccc(/C=C/C(=O)C2CC2)cc1 | . | . | -0.3 | .
COc1cc(Cl)ccc1NC(=O)COc1ccccc1C(=O)NN | . | . | 0.0 | .
O=C(NCc1ccco1)C(=O)NCC1OCCN1S(=O)(=O)c1ccc(F)cc1 (configuration not stated) | -32.9 | 1.7 | 2.5 | 49.5*

Compound activity: PubChem BioAssay, several laboratories
